Source: ChEMBL document CHEMBL1136094, “Novel, potent and selective cyclin D1/CDK4 inhibitors: indolo[6,7-a]pyrrolo[3,4-c]carbazoles” (Bioorg Med Chem Lett, 2003)

How the values were obtained:
[1] = target: Inhibitor of nuclear factor kappa-B kinase subunit beta (Homo sapiens) (UniProt O14920); assay: Inhibition of I-kappa-B-kinase beta at 100 nM; set-up: scale not given: the % may be the effect or the level left
Outline: (§1)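 Panel profiling of isolated kinases with inhibitor at 100 nM and 500 nM. […] Remaining kinase activity is expressed as % of control and is the mean of duplicate assays.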

[2] = target: Protein kinase C beta type (Homo sapiens) (UniProt P05771); assay: Inhibition of Protein kinase C beta 2 at 500 nM; set-up: scale not given: the % may be the effect or the level left; outline: as §1
[3] = target: Proto-oncogene tyrosine-protein kinase Src (Homo sapiens) (UniProt P12931); assay: Inhibition of c-Src protein tyrosine kinase at 500 nM; set-up: scale not given: the % may be the effect or the level left
Proto-oncogene tyrosine-protein kinase Src (Homo sapiens), sequence (P12931 2-536 limits assumed): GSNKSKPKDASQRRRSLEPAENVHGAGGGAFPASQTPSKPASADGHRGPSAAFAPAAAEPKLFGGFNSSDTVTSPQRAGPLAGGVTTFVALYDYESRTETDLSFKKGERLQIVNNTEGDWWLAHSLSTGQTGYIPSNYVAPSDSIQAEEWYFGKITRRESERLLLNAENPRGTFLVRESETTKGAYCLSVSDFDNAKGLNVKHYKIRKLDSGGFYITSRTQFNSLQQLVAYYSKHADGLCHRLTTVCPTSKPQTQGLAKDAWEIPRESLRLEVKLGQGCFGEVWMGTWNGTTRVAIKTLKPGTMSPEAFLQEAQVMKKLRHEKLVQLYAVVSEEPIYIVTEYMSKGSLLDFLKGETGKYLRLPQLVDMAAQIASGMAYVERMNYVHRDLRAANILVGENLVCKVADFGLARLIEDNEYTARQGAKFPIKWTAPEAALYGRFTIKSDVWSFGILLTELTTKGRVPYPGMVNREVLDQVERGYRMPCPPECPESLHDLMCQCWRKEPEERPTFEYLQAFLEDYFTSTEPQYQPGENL
Outline: (§2)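 Panel of 39 kinases, each tested at 100 and 500 nM inhibitor. […] Activity is expressed as % of control and is the mean of duplicate assays.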

[4] = target: Dual specificity mitogen-activated protein kinase kinase 6 (Homo sapiens) (UniProt P52564); assay: Inhibition of mitogen-activated protein kinase kinase 6 at 100 nM; set-up: scale not given: the % may be the effect or the level left; outline: as §2
Dual specificity mitogen-activated protein kinase kinase 6 (Homo sapiens), sequence (P52564 whole entry): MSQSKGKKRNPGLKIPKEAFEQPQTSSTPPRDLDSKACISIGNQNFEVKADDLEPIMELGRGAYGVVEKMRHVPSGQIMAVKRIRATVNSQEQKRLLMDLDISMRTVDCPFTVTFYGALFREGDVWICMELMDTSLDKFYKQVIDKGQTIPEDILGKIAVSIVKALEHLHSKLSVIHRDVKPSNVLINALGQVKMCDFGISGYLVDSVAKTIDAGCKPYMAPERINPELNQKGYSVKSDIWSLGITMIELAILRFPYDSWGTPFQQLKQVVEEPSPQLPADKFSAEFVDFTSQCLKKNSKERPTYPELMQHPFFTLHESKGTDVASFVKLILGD

[5] = target: 3-phosphoinositide-dependent protein kinase 1 (Homo sapiens) (UniProt O15530); assay: Inhibition of PDK1 kinase at 100 nM; set-up: scale not given: the % may be the effect or the level left; outline: as §1
[6] = target: Cyclin-dependent kinase 2/cyclin A (Homo sapiens) (UniProt P24941+P20248+P78396); assay: Inhibition of Cyclin A-cyclin-dependent kinase 2 at 100 nM; type: protein-complex assay; set-up: scale not given: the % may be the effect or the level left; outline: as §1
[7] = target: MAP kinase-activated protein kinase 5 (Homo sapiens) (UniProt Q8IW41); assay: Inhibition of Protein kinase PRAK at 500 nM; set-up: scale not given: the % may be the effect or the level left; outline: as §2
MAP kinase-activated protein kinase 5 (Homo sapiens), sequence (Q8IW41 whole entry): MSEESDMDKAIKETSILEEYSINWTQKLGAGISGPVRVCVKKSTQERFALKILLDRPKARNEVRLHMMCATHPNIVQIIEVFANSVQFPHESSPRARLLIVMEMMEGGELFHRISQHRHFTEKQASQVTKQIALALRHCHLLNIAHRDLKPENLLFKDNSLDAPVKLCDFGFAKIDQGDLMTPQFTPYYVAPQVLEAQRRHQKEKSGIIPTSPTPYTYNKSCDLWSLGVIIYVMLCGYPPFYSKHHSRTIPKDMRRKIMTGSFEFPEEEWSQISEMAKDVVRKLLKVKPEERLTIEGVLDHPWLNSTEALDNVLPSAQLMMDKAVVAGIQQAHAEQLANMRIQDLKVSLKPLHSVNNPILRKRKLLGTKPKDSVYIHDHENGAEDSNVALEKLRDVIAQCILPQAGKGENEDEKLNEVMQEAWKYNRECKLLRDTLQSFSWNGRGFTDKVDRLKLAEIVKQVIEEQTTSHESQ

[8] = target: Protein kinase C theta type (Homo sapiens) (UniProt Q04759); assay: Inhibition of Protein kinase C theta at 500 nM; set-up: scale not given: the % may be the effect or the level left; outline: as §2
Protein kinase C theta type (Homo sapiens), sequence (Q04759 whole entry, looked up): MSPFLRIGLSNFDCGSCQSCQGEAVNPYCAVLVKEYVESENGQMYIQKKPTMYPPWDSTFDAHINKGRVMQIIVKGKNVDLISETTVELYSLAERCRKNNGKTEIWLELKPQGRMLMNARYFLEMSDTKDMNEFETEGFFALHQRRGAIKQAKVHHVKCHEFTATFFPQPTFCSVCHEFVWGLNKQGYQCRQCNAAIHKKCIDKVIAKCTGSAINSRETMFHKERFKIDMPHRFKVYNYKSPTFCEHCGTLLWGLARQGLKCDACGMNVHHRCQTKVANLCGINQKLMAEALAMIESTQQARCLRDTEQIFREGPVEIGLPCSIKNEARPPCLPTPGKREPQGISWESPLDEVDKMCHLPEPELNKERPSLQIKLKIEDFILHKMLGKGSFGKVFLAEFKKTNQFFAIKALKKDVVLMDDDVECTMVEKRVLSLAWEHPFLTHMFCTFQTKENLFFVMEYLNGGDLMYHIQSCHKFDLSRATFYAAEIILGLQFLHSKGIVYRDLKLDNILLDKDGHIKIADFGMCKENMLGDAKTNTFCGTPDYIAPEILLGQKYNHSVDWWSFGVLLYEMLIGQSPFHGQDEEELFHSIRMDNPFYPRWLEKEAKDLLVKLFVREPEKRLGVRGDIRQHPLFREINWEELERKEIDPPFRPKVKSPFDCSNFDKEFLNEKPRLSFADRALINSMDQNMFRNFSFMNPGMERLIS

[9] = target: Mitogen-activated protein kinase 14 (Homo sapiens, UniProt Q16539); assay: Inhibition of Mitogen-activated protein kinase p38 alpha
[10] = target: Tyrosine-protein kinase CSK (Homo sapiens) (UniProt P41240); assay: Inhibition of Tyrosine-protein kinase CSK at 100 nM; set-up: scale not given: the % may be the effect or the level left; outline: as §2
Tyrosine-protein kinase CSK (Homo sapiens), sequence (P41240 2-450 limits assumed): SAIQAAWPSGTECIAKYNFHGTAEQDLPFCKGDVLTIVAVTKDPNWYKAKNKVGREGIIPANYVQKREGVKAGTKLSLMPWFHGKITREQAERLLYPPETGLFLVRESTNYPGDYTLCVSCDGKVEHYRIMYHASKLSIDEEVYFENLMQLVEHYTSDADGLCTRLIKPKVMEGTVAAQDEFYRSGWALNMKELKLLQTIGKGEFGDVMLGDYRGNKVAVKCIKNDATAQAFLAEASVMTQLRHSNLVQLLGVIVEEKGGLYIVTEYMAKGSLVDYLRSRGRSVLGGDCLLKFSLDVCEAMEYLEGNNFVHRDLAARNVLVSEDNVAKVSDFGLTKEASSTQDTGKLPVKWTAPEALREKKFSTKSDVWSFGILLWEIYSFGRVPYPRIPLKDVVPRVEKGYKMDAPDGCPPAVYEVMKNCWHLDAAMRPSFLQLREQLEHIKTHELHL

[11] = target: Protein kinase C alpha type (Homo sapiens) (UniProt P17252); assay: Inhibition of Protein kinase C alpha at 100 nM; set-up: scale not given: the % may be the effect or the level left; outline: as §1
[12] = target: Dual specificity mitogen-activated protein kinase kinase 1 (Homo sapiens) (UniProt Q02750); assay: Inhibition of Mitogen activated protein kinase kinase kinase 1 at 500 nM; set-up: scale not given: the % may be the effect or the level left
[13] = target: T1, Casein kinase II (Homo sapiens) (UniProt P67870+P68400+P19784); assay: Inhibition of CK2 kinase at 100 nM; type: protein-complex assay; set-up: scale not given: the % may be the effect or the level left; outline: as §1
[14] = target: Protein kinase C theta type (Homo sapiens) (UniProt Q04759); assay: Inhibition of Protein kinase C theta at 100 nM; set-up: scale not given: the % may be the effect or the level left; outline: as §2
[15] = target: Dual specificity mitogen-activated protein kinase kinase 7 (Homo sapiens) (UniProt O14733); assay: Inhibition of MKK7-beta kinase at 500 nM; set-up: scale not given: the % may be the effect or the level left; outline: as §1
[16] = target: Glycogen synthase kinase-3 beta (Homo sapiens, UniProt P49841); assay: Inhibition of Glycogen synthase kinase-3 beta
[17] = target: T2, Cyclin-dependent kinase 5/CDK5 activator 1 (Homo sapiens) (UniProt Q00535+Q15078); assay: Inhibition of Cyclin-dependent kinase 5-p35nck5a at 100 nM; type: protein-complex assay; set-up: scale not given: the % may be the effect or the level left; outline: as §1
T2 sequence (Q00535 whole entry): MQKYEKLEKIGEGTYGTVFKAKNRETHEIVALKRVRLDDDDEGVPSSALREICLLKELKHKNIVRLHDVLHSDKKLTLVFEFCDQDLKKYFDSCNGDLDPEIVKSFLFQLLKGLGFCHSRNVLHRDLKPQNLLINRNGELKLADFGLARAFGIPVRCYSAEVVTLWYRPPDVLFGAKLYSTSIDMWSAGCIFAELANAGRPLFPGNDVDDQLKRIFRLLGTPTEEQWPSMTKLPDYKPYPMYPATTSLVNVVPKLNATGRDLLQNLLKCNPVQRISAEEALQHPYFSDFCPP
T2 sequence (Q15078 99-307 partner limits assumed): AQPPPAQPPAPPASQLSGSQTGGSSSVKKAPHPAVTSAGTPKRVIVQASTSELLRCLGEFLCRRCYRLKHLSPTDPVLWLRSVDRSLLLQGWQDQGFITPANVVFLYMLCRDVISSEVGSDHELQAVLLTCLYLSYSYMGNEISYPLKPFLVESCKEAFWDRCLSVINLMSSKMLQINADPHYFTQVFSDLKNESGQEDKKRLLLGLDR

[18] = target: Tyrosine-protein kinase Fyn (Homo sapiens) (UniProt P06241); assay: Inhibition of Fyn protein kinase at 100 nM; set-up: scale not given: the % may be the effect or the level left; outline: as §1
Tyrosine-protein kinase Fyn (Homo sapiens), sequence (P06241 2-537 limits assumed): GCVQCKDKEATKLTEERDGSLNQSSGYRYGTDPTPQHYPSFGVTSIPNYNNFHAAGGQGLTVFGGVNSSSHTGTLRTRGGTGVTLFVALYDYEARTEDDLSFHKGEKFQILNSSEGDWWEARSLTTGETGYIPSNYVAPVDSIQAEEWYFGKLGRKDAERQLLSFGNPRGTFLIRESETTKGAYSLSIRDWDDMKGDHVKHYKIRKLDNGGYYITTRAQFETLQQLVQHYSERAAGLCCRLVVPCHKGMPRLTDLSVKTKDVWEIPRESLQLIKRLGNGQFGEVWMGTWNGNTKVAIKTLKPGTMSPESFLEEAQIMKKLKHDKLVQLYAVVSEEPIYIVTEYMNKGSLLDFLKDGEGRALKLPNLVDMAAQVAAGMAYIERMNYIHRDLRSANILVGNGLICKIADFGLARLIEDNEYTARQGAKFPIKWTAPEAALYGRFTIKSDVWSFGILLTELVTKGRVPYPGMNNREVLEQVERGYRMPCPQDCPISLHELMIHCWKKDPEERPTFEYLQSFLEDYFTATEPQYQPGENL

[19] = target: Cyclin-dependent kinase 4 (Homo sapiens) (UniProt P11802); assay: Inhibition of Rb phosphorylation at the CDK4 specific Ser780 residue (1 fold increase over control) after 24 hr incubation in HCT116 cells; type: functional, cell-based; settings: HCT-116, concentration not given here
[20] = target: CDK3/cyclin E (Homo sapiens) (UniProt P24864+O96020+Q00526); assay: Inhibition of Cyclin E-cyclin-dependent kinase 3 at 500 nM; type: protein-complex assay; set-up: scale not given: the % may be the effect or the level left; outline: as §1
[21] = target: Serine/threonine-protein kinase Sgk1 (Homo sapiens) (UniProt O00141); assay: Inhibition of Serum/glucocorticoid regulated kinase at 100 nM; set-up: scale not given: the % may be the effect or the level left; outline: as §2
[22] = target: RAF proto-oncogene serine/threonine-protein kinase (Homo sapiens) (UniProt P04049); assay: Inhibition of RAF proto-oncogene serine/threonine-protein kinase at 100 nM; set-up: scale not given: the % may be the effect or the level left; outline: as §2
[23] = target: Protein kinase C gamma type (Homo sapiens) (UniProt P05129); assay: Inhibition of Protein kinase C gamma at 500 nM; set-up: scale not given: the % may be the effect or the level left; outline: as §2
[24] = target: Tyrosine-protein kinase ZAP-70 (Homo sapiens) (UniProt P43403); assay: Inhibition of Zeta-chain (TCR) associated protein kinase 70 kDa (ZAP70) at 500 nM; set-up: scale not given: the % may be the effect or the level left; outline: as §2
[25] = target: Tyrosine-protein kinase Fyn (Homo sapiens) (UniProt P06241); assay: Inhibition of Fyn protein kinase at 500 nM; set-up: scale not given: the % may be the effect or the level left; outline: as §1
[26] = target: Tyrosine-protein kinase Lyn (Homo sapiens) (UniProt P07948); assay: Inhibition of Protein tyrosine kinase Lyn at 100 nM; set-up: scale not given: the % may be the effect or the level left
Tyrosine-protein kinase Lyn (Homo sapiens), sequence (P07948 2-512 limits assumed): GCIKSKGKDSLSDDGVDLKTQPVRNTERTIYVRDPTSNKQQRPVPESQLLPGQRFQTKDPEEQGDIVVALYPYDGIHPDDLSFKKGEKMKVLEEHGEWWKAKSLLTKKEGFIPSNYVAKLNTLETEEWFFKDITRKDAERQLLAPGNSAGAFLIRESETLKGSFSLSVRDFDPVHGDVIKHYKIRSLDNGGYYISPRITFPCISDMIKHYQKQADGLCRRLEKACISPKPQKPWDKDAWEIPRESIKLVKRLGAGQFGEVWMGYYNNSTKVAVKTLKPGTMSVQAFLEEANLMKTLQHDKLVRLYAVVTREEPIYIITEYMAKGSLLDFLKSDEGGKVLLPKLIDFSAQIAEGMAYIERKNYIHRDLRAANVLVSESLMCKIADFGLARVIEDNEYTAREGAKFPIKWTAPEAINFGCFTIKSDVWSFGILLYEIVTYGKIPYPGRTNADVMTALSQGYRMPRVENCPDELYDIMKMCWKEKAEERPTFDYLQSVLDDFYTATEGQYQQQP

[27] = target: T2, Cyclin-dependent kinase 5/CDK5 activator 1 (Homo sapiens); assay: Inhibition of Cyclin-dependent kinase 5-p35nck5a at 500 nM; type: protein-complex assay; set-up: scale not given: the % may be the effect or the level left; outline: as §1
[28] = target: T1, Casein kinase II (Homo sapiens); assay: Inhibition of CK2 kinase at 500 nM; type: protein-complex assay; set-up: scale not given: the % may be the effect or the level left; outline: as §1
[29] = target: Tyrosine-protein kinase SYK (Homo sapiens) (UniProt P43405); assay: Inhibition of Syk protein tyrosine kinase at 100 nM; set-up: scale not given: the % may be the effect or the level left; outline: as §2
[30] = target: Calcium/calmodulin-dependent protein kinase type IV (Homo sapiens) (UniProt Q16566); assay: Inhibition of Calcium/calmodulin-dependent protein kinase type IV at 500 nM; set-up: scale not given: the % may be the effect or the level left; outline: as §1
Calcium/calmodulin-dependent protein kinase type IV (Homo sapiens), sequence (Q16566 whole entry): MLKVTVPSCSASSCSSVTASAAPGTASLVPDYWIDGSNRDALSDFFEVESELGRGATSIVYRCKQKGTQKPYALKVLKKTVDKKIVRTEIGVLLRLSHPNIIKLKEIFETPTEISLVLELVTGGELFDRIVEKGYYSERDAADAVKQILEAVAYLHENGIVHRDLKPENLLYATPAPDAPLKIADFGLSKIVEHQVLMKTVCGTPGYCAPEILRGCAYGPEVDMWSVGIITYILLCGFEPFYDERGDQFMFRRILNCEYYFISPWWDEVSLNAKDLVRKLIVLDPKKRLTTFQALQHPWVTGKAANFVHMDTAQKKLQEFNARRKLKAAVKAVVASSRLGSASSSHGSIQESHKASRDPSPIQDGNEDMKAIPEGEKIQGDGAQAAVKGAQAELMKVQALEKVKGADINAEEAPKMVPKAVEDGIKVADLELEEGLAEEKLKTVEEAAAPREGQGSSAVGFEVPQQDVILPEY

[31] = target: Serine/threonine-protein kinase N2 (Homo sapiens) (UniProt Q16513); assay: Inhibition of PRK2 at 100 nM; set-up: scale not given: the % may be the effect or the level left; outline: as §1
[32] = target: Cyclin-dependent kinase 4/cyclin D1 (Homo sapiens, UniProt P11802); assay: Inhibitory activity against Cyclin D1-cyclin-dependent kinase 4 in enzymatic assay by measuring phosphorylation of RbING; type: protein-complex assay
[33] = target: Tyrosine-protein kinase CSK (Homo sapiens) (UniProt P41240); assay: Inhibition of Tyrosine-protein kinase CSK at 500 nM; set-up: scale not given: the % may be the effect or the level left; outline: as §2
[34] = target: Mitogen-activated protein kinase 8 (Homo sapiens) (UniProt P45983); assay: Inhibition of c-Jun N-terminal kinase 1-alpha 1 at 100 nM; set-up: scale not given: the % may be the effect or the level left; outline: as §2
Mitogen-activated protein kinase 8 (Homo sapiens), sequence (P45983 whole entry): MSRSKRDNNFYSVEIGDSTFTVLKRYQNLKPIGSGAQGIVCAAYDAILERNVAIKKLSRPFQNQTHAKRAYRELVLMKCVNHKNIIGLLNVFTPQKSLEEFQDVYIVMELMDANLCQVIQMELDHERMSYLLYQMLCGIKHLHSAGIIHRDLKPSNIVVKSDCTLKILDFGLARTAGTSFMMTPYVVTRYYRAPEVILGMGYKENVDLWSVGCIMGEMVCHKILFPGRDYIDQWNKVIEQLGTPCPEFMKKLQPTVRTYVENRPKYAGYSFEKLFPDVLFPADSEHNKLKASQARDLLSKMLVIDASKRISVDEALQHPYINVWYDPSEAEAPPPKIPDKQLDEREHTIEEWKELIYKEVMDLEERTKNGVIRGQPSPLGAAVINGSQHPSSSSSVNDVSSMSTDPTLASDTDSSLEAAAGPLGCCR

[35] = target: Mitogen-activated protein kinase 8 (Homo sapiens) (UniProt P45983); assay: Inhibition of c-Jun N-terminal kinase 1-alpha 1 at 500 nM; set-up: scale not given: the % may be the effect or the level left; outline: as §2
[36] = target: Tyrosine-protein kinase SYK (Homo sapiens) (UniProt P43405); assay: Inhibition of Syk protein tyrosine kinase at 500 nM; set-up: scale not given: the % may be the effect or the level left; outline: as §2
[37] = target: Rho-associated protein kinase 2 (Homo sapiens) (UniProt O75116); assay: Inhibition of Protein kinase ROCK2 at 100 nM; set-up: scale not given: the % may be the effect or the level left; outline: as §2
[38] = target: Cyclin-dependent kinase 2/cyclin E (Homo sapiens, UniProt P24941); assay: Inhibitory activity against Cyclin E-cyclin-dependent kinase 2 in enzymatic assay by measuring phosphorylation of RbING; type: protein-complex assay
[39] = target: Proto-oncogene tyrosine-protein kinase Src (Homo sapiens) (UniProt P12931); assay: Inhibition of c-Src protein tyrosine kinase at 100 nM; set-up: scale not given: the % may be the effect or the level left; outline: as §2
[40] = target: Tyrosine-protein kinase Lyn (Homo sapiens) (UniProt P07948); assay: Inhibition of Protein tyrosine kinase Lyn at 500 nM; set-up: scale not given: the % may be the effect or the level left; outline: as §2
[41] = target: Casein kinase I (Homo sapiens) (UniProt Q9HCP0+P78368+P48730+P49674+P48729); assay: Inhibition of CK1 kinase at 500 nM; type: protein assay; set-up: scale not given: the % may be the effect or the level left; outline: as §1
[42] = target: MAP kinase-activated protein kinase 5 (Homo sapiens) (UniProt Q8IW41); assay: Inhibition of Protein kinase PRAK at 100 nM; set-up: scale not given: the % may be the effect or the level left; outline: as §2
[43] = tested on: NCI-H460; assay: In vitro antiproliferative activity against human carcinoma cell line H460 (lung); type: functional, cell-based

## Cn1ccc2ccc3c4[nH]c5c(CCCN[C@H]6CC[C@H](O)CC6)cccc5c4c4c(c3c21)C(=O)NC4=O
[1]
  Control: 120%
[2]
  Control: 59%
[3]
  Control: 91%
[4]
  Control: 100%
[5]
  Control: 104%
[6]
  Control: 83%
[7]
  Control: 50%
[8]
  Control: 58%
[9]
  IC50: 20200 nM
[10]
  Control: 104%
[11]
  Control: 100%
[12]
  Control: 87%
[13]
  Control: 99%
[14]
  Control: 82%
[15]
  Control: 70%
[16]
  IC50: > 20000 nM
[17]
  Control: 94%
[18]
  Control: 92%
[19]
  inhibition: 45%
[20]
  Control: 63%
[21]
  Control: 94%
[22]
  Control: 112%
[23]
  Control: 84%
[24]
  Control: 107%
[25]
  Control: 74%
[26]
  Control: 78%
[27]
  Control: 62%
[28]
  Control: 94%
[29]
  Control: 94%
[30]
  Control: 102%
[31]
  Control: 97%
[32]
  IC50: 49 nM
[33]
  Control: 116%
[34]
  Control: 99%
[35]
  Control: 88%
[36]
  Control: 68%
[37]
  Control: 90%
[38]
  IC50: 1030 nM
[39]
  Control: 100%
[40]
  Control: 18%
[41]
  Control: 89%
[42]
  Control: 86%
[43]
  IC50: 1670 nM
